ChEMBL document CHEMBL1151164, “New prostanoids with cytotoxic activity from Taiwanese octocoral Clavularia viridis” (J Nat Prod, 2004)

What was measured:
PC-3 = assay: Cytotoxicity against human PC3 cells after 72 hrs by SRB assay; format: functional, cell-based; details: PC-3, 48 h, in the assay text read “48 hrs” for “72 hrs”
In short: (§1)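 Cells seeded in RPMI 1640 with 5% FBS at 37 °C, 5% CO2; after 24 h, two plates per line fixed in situ with TCA as time-zero. Drug added, then 48 h further incubation at 37 °C. Fixed with cold TCA, stained with 0.4% w/v SRB in 1% acetic acid, bound dye solubilized in 10 mM trizma base, absorbance 515 nm. IC50 = concentration halving absorbance versus untreated cells.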

HT-29 = assay: Cytotoxicity against human HT-29 cells after 72 hrs by SRB assay; format: functional, cell-based; details: HT-29, 48 h, in the assay text read “48 hrs” for “72 hrs”; in short: as §1

Structure (SMILES) | IC50 (PC-3) [µM] | IC50 (HT-29) [µM]
CCCCC/C=C\C[C@]1(O)C=CC(=O)/C1=C/C=C\CCCC(=O)OC | 7.2 | 6
CCCCC/C=C\C[C@]1(O)C=CC(=O)/C1=C/C=C/CCCC(=O)OC | 5.4 | 4.1
CCCCC/C=C\C[C@]1(O)C=CC(=O)/C1=C\C=C\CCCC(=O)OC | 3.9 | 7.9
CCCCC/C=C\C[C@@]1(O)C=C(Br)C(=O)/C1=C\C=C\CCCC(=O)OC [BROMOCLAVULONE III] | 0.5 | 0.5
CCCCC/C=C\C[C@@]1(O)C=C(Br)C(=O)/C1=C/C=C/CCCC(=O)OC [BROMOVULONE II] | 5.6 | 5.4
CCCCC/C=C\C[C@@]1(O)C=C(Cl)C(=O)/C1=C/C=C/CCCC(=O)OC [CHLOROVULONE III] | 1.9 | 2.7
CCCCC/C=C\C[C@@]1(O)C=C(Cl)C(=O)/C1=C\C=C\CCCC(=O)OC [CHLOROVULONE II] | 0.8 | –
CCCCC/C=C\C[C@]1(OC(C)=O)C=CC(=O)/C1=C/C=C/CCCC(=O)OC [CLAVIRIDENONE E] | 3.5 | > 10
CCCCC/C=C\C[C@@]1(O)C=C(I)C(=O)/C1=C\C=C\CCCC(=O)OC [IODOVULONE III] | 6.7 | > 10
CCCCC/C=C\C[C@@]1(O)C=C(I)C(=O)/C1=C/C=C/CCCC(=O)OC [IODOVULONE II] | 3.9 | 6.5
